# Laboratory results taken from ChEMBL document CHEMBL4028901, “Novel Antitubercular 6-Dialkylaminopyrimidine Carboxamides from Phenotypic Whole-Cell High Throughput Screening of a SoftFocus Library: Structure-Activity Relationship and Target Identification Studies” (J Med Chem, 2017).
# Legend:
# [1] = test system: Liver; test: Metabolic stability in human liver microsomes assessed as compound remaining at 0.1 uM after 30 mins by LC-MS/MS analysis; assay type: ADME, microsome; conditions: 0.5 h
# In short: (§1)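 Compound at 0.1 μM incubated in duplicate with mouse, rat or pooled human liver microsomes (0.4 mg/mL) at 37 °C. Run with and without 1 mM NADPH, sampled at predetermined time points.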
# [2] = test system: Mus musculus; test: Apparent elimination half life in C57/BL6 mouse at 5 mg/kg, iv measured up to 24 hrs post dose by LC-MS/MS analysis; assay type: ADME, organism-based; conditions: in vivo
# In short: (§2)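 Male mice, 3 animals, not fasted, given an IV bolus in 10% DMSO, 50% propylene glycol/ethanol (4:1) and 40% polyethylene glycol or water. Blood sampled into heparinised tubes at 0.17, 0.5, 1, 3, 5, 8, 12 and 24 h, stored frozen, precipitated with ice-cold acetonitrile. Measured by LC-MS/MS with internal standards against blood-matrix calibration standards.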
# [3] = test system: Mus musculus; test: Cmax in C57/BL6 mouse at 20 mg/kg, po measured up to 24 hrs post dose by LC-MS/MS analysis; assay type: ADME, organism-based; parameters: dose 20 mg/kg, route oral; conditions: in vivo
# In short: (§3)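 Male mice, 3 per route, not fasted, free access to water. Oral dose given as aqueous suspension in 0.5% (w/v) hydroxypropyl methylcellulose with 0.4% (v/v) Tween 80. Blood drawn into heparinised tubes at 0.5, 1, 3, 5, 8, 12 and 24 h, kept below -15 °C, protein-precipitated with ice-cold acetonitrile. Quantified by LC-MS/MS against standards made in drug-free mouse blood.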
# [4] = test system: Mus musculus; test: Apparent elimination half life in C57/BL6 mouse at 20 mg/kg, po measured up to 24 hrs post dose by LC-MS/MS analysis; assay type: ADME, organism-based; conditions: in vivo; in short: as §3
# [5] = test system: Mus musculus; test: AUC (0 to infinity) in C57/BL6 mouse at 20 mg/kg, po measured up to 24 hrs post dose by LC-MS/MS analysis; assay type: ADME, organism-based; parameters: dose 20 mg/kg, route oral, time infinity; conditions: in vivo; in short: as §3
# [6] = Kinetic solubility of the compound in pH 7.4 solution at 10 to 220 uM after 2 hrs by shake flask method; assay type: physicochemical; conditions: buffer, pH 7.4, 2 h, 220 µM
# [7] = test system: Vero; test: Cytotoxicity against African green monkey Vero cells assessed as reduction in cell viability by MTT assay; assay type: cell-based; conditions: Chlorocebus sabaeus
# In short: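 MTT assay in Vero cells, samples in triplicate on one occasion. Stocks at 20 mg/mL in DMSO, diluted in complete medium as 10-fold serial dilutions over 6 concentrations. Emetine used as reference. IC50 derived by non-linear dose-response curve fitting.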
# [8] = test system: Mus musculus; test: Volume of distribution in C57/BL6 mouse at 5 mg/kg, iv measured up to 24 hrs post dose by LC-MS/MS analysis; assay type: ADME, organism-based; conditions: in vivo; in short: as §2
# [9] = test system: Mus musculus; test: AUC (0 to infinity) in C57/BL6 mouse at 5 mg/kg, iv measured up to 24 hrs post dose by LC-MS/MS analysis; assay type: ADME, organism-based; parameters: dose 5 mg/kg, route intravenous, time infinity; conditions: in vivo; in short: as §2
# [10] = test system: Mus musculus; test: Tmax in C57/BL6 mouse at 20 mg/kg, po measured up to 24 hrs post dose by LC-MS/MS analysis; assay type: ADME, organism-based; conditions: in vivo; in short: as §3
# [11] = test system: Liver; test: Drug metabolism in BALB mouse liver microsomes assessed as cleavage of amide bound on RHS at 10 uM after 1 hr by LC-MS/MS analysis; assay type: ADME, microsome
# In short: (§4)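 Incubation at 37 °C for 1 h with shaking in 100 mM phosphate buffer pH 7.4, 1 mg/ml microsomes, 5 mM MgCl2 and 1 mM NADPH. Ice-cold acetonitrile precipitation, filtration, then LC-MS/MS. Controls: unincubated sample, and samples lacking NADPH or lacking microsomes; propranolol 10 μM as positive control. Metabolites found by comparing T60 with T0 and no-NADPH chromatograms, with product ion spectra of [M+H]+ compared against parent and synthetic standards where available.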
# [12] = test system: Mycobacterium tuberculosis; test: Antibacterial activity against Mycobacterium tuberculosis H37RvMA grown in 7H9/ADC medium measured 7 to 14 days post inoculation by broth microdilution method; assay type: functional
# [13] = Kinetic solubility of the compound in fasted-state simulated intestinal fluid at 10 to 220 uM at pH 6.5 after 2 hrs by shake flask method; assay type: physicochemical; conditions: read-out: Kinetic_solubility
# In short: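 Miniaturised shake flask. 10 mM DMSO stocks spiked 1:50 into duplicate FaSSIF (pH 6.5), 2% final DMSO. Shaken 2 h at 25 °C, filtered, analysed by HPLC-DAD against calibration standards (10–220 μM).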
# [14] = test system: Liver; test: Drug metabolism in BALB mouse liver microsomes assessed as N-demethylation on LHS at 10 uM after 1 hr by LC-MS/MS analysis; assay type: ADME, microsome; in short: as §4
# [15] = test system: Liver; test: Metabolic stability in rat liver microsomes assessed as compound remaining at 0.1 uM after 30 mins by LC-MS/MS analysis; assay type: ADME, microsome; conditions: 0.5 h; in short: as §1
# [16] = test system: Liver; test: Metabolic stability in mouse liver microsomes assessed as compound remaining at 0.1 uM after 30 mins by LC-MS/MS analysis; assay type: ADME, microsome; conditions: 0.5 h; in short: as §1
# [17] = test system: Mycobacterium tuberculosis; test: Antibacterial activity against Mycobacterium tuberculosis H37RvMA grown in GAST/Fe medium measured 7 to 14 days post inoculation by broth microdilution method; assay type: functional
# In short: (§5)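 H37RvMa grown to OD600 0.6–0.7, diluted 1:100 in GAST/Fe. Compounds two-fold serially diluted from a top concentration of 640 μM, in duplicate. Incubated at 37 °C with humidification.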
# [18] = test system: Mus musculus; test: Oral bioavailability in C57/BL6 mouse at 20 mg/kg measured up to 24 hrs post dose by LC-MS/MS analysis; assay type: ADME, organism-based; conditions: in vivo; in short: as §3
# [19] = test system: Plasma; test: Fraction unbound in human plasma at 5 uM pre-incubated for 1 hr by ultra-centrifugation and LC-MS/MS method; assay type: ADME, cell-free
# In short: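 Pooled human plasma spiked to 5 μM and pre-incubated 1 h at 37 °C. Duplicate aliquots ultracentrifuged 4 h at 37 °C; an unspun aliquot served as the total sample. Analyte measured by LC-MS/MS.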
# [20] = Lipophilicity, log P of the compound at 100 uM at pH 7.4 after 3 hrs by shake-flask method; assay type: physicochemical; conditions: buffer
# In short: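 Shake-flask method run in triplicate. A 10 mM stock was spiked into a 1:1 mixture of phosphate buffer (pH 7.4) and n-octanol, then shaken at 1500 rpm on an orbital shaker for 3 h at room temperature.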
# [21] = test system: Mycobacterium tuberculosis; test: Antibacterial activity against Mycobacterium tuberculosis […] SAWC1125 grown in middlebrook 7H9 medium measured on day 7 and 14 by MABA assay; assay type: functional; conditions: 168 h
# In short: (§6)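 Clinical M. tuberculosis strains tested by broth microdilution in 7H9 medium. On days 7 and 14, Alamar Blue added and plates reincubated 24 h at 37 °C. Colour read by eye (blue means no growth, pink means growth). MIC90 is the lowest concentration with no colour change.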
# [22] = test system: Mycobacterium tuberculosis; test: Antibacterial activity against Mycobacterium tuberculosis […] SAWC3200 grown in middlebrook 7H9 medium measured on day 7 and 14 by MABA assay; assay type: functional; conditions: 168 h; in short: as §6
# [23] = test system: Mycobacterium tuberculosis; test: Antibacterial activity against Mycobacterium tuberculosis […] SAWC3388 grown in middlebrook 7H9 medium measured on day 7 and 14 by MABA assay; assay type: functional; conditions: 168 h; in short: as §6
# [24] = test system: Mycobacterium tuberculosis; test: Antibacterial activity against Mycobacterium tuberculosis […] SAWC3933 grown in middlebrook 7H9 medium measured on day 7 and 14 by MABA assay; assay type: functional; conditions: 168 h; in short: as §6
# [25] = test system: Mycobacterium tuberculosis; test: Antibacterial activity against Mycobacterium tuberculosis […] SAWC3385 grown in middlebrook 7H9 medium measured on day 7 and 14 by MABA assay; assay type: functional; conditions: 168 h; in short: as §6
# [26] = test system: Mycobacterium tuberculosis; test: Antibacterial activity against Mycobacterium tuberculosis […] SAWC3906 grown in middlebrook 7H9 medium measured on day 7 and 14 by MABA assay; assay type: functional; conditions: 168 h; in short: as §6
# [27] = test system: Mycobacterium tuberculosis; test: Antibacterial activity against wild type Mycobacterium tuberculosis H37Rv grown in GAST/Fe medium measured on day 14 post inoculation by broth microdilution method; assay type: functional; conditions: 336 h; in short: as §5
# [28] = test system: Mycobacterium tuberculosis; test: Antibacterial activity against Mycobacterium tuberculosis H37Rv grown in middlebrook 7H9 medium measured on day 7 and 14 by MABA assay; assay type: functional; conditions: 168 h
# [29] = test system: Mycobacterium tuberculosis; test: Antibacterial activity against cytochrome bd oxidase knockout GFP-fused Mycobacterium tuberculosis H37RvMA grown in 7H9/GLU/ADC medium measured on day 7 and day 14 post inoculation by fluorescence plate reader assay; assay type: functional; conditions: Mycobacterium tuberculosis, H37RvMA; read-out: MIC99
# [30] = test system: Mycobacterium tuberculosis; test: Antibacterial activity against cytochrome bd oxidase knockout GFP-fused Mycobacterium tuberculosis H37RvMA grown in GAST/Fe medium measured on day 7 and day 14 post inoculation by fluorescence plate reader assay; assay type: functional
SMILES,Stability [1],betat1/2(app) [2],Cmax [3],betat1/2(app) [4],AUC [5],Kinetic_solubility [6],IC50 [7],Vd [8],AUC [9],Tmax [10],Drug metabolism [11],MIC99 [12],solubility kinetic at 2 h [13],Drug metabolism [14],Stability [15],Stability [16],MIC99 [17],F [18],Fu [19],"logD at 3 h, 100 µM [20]",also measured
CN(Cc1ccc(C(F)(F)F)cc1)c1cc(C(=O)Nc2ccccc2)ncn1,55%,4.6 h,2200 nM,8.7 h,1334 µM·min,< 5 µM,258 µM,4.3 L/kg,1224 µM·min,1 h,Metabolite_Detected,5 µM,5 µM,Metabolite_Detected,87%,60%,5 µM,28%,0.11%,5,
CN(Cc1ccc(C(F)(F)F)nc1)c1cc(C(=O)Nc2nncs2)ncn1,100%,3 h,10800 nM,3 h,5614 µM·min,191 µM,28 µM,1.7 L/kg,2106 µM·min,1 h,,50 µM,195 µM,,88%,78%,5 µM,67%,0.32%,1.4,MIC90 [21]: 2.5 µM; MIC90 [22]: 2.5 to 5 µM; MIC90 [23]: 10 µM; MIC90 [24]: 10 to 20 µM; MIC90 [25]: 10 µM; MIC90 [26]: 2.5 to 5 µM
CN(Cc1ccc(F)cc1)c1cc(C(=O)Nc2nncs2)ncn1,67%,5.1 h,2580 nM,4.4 h,1022 µM·min,128 µM,21.9 µM,4.8 L/kg,1329 µM·min,1 h,Metabolite_Detected,12.5 µM,< 5 µM,Metabolite_Detected,65%,74%,4.7 µM,19%,0.01%,2,MIC90 [21]: < 0.08 µM; MIC99 [27]: 5 µM; MIC90 [22]: < 0.08 µM; MIC90 [23]: 0.15 µM; MIC90 [28]: 2.5 µM; MIC90 [24]: 0.625 µM; MIC90 [25]: < 0.08 µM; MIC90 [26]: < 0.08 µM
CN(Cc1ccc(S(C)(=O)=O)cc1)c1cc(C(=O)Nc2ccccc2)ncn1,,,,,,10 µM,,,,,,,,,,,,,,,MIC99 [29]: > 125 µM; MIC99 [30]: > 125 µM
